Assay outcomes from PubChem.
Rows were chosen to be rich in hits. Some 3.9% of all compounds tested hit in one or more screens of this group.
AHR act = human AHR activation; AHR-responsive luciferase reporter cells, luminescence; activation, % at 5 µM; 320,000 tested, 2.5% active; AID 2796; in the data active means activation above about 47%;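 further: 0% = vehicle wells and 100% = reference agonist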
HIF act = HIF pathway transcriptional activation | U2OS HRE-luciferase reporter, luminescence; normalized: DMSO 0%, desferrioxamine 100% | 300,000 tested, 0.32% active | AID 1910 | activation, % at 7.5 µM (by protocol);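 active means mean activation of at least 10% of the iron chelator positive control signal, with at least half of replicates also reaching 10%; inconclusive means mean and replicate majority disagree about reaching 10%; inactive means mean and most replicates under 10%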
SR-BI uptake up = SR-BI HDL lipid transfer activation; CHO ldlA[mSR-BI] cells, DiI-HDL uptake fluorescence, 3 h; 100 = double the neutral-control signal; activation, % at 12.5 µM; 320,000 tested, 0.096% active; AID 504775;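 active means mean replicate activation of at least 60% and every replicate at or above 60%; inconclusive means mean or all-replicate condition met, but not both; inactive means mean below 60% and not all replicates reaching 60%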;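 further: 0% = median plate neutral-control signal and 100% = twice that signal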
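Material: SR-BI-overexpressing, LDLR-lacking CHO cells | Dosing: Single compound concentration, delivered by pin transfer | Probe or stimulus: Labelled HDL, 10 µg/mL | Signal: Bottom-read cell fluorescence after medium removal, ex 550/em 595 nm | Schedule: 3 h, 37 °C | Evaluation: HDL uptake via cellular fluorescence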
SR-BI HDL uptake = blocks mouse SR-BI lipid uptake from DiI-HDL. Q61009. ldlA[mSR-BI] CHO cells, DiI-HDL uptake fluorescence, 3 h. inhibition, % at 12.5 µM. 320,000 tested, 0.96% active;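 active means mean replicate inhibition of at least 70% and a set share of replicates each scoring 70 or more; inconclusive means meets just one of the two criteria; inactive means fails both criteria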;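 further: 0% = median of neutral control wells and 100% = median of positive control wells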
Target sequence (Q61009 whole entry, looked up): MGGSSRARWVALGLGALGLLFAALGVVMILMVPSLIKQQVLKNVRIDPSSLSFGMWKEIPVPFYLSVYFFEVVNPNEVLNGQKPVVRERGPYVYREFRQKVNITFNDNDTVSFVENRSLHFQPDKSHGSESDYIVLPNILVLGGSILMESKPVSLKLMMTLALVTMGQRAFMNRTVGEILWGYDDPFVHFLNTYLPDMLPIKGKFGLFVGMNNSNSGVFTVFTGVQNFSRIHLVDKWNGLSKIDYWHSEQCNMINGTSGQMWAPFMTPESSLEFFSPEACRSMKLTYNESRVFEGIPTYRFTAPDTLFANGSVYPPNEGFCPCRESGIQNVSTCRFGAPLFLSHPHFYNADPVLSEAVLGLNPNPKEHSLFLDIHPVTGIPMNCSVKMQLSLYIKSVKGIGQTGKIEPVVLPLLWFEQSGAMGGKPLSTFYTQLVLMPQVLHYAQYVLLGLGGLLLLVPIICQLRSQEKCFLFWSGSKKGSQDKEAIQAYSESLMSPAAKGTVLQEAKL
FXN GAA850 act = activators of GAA850 frataxin (FXN) promoter; HEK293 lucGAA850 FXN promoter luciferase reporter, 24 h; percent of 10 µM SAHA response; activation, % at 6 µM; 360,000 tested, 0.56% active;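 active means activation above the average of all compounds screened plus 3 SD, cutoff fixed separately per campaign, cut at about 7.5% in these data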;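 further: 0% = DMSO wells and 100% = 10 µM SAHA wells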
ABCB6 inh 2 = blocks the human ABCB6 transporter; Q9NP58; K562-ABCB6 porphyrin accumulation, flow cytometry, 1 h; active compounds read low; fluorescence ratio to DMSO, % at 10 µM; 360,000 tested, 0.19% active; AID 602162;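 active means fluorescence ratio to DMSO below 75%, the collection mean minus 3 SD; inconclusive means too few cells collected in the well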;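 further: signal is porphyrin accumulated inside mitochondria; 100% equals median channel fluorescence of DMSO control wells; lower ratio means ABCB6 inhibition with less porphyrin fluorescence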
* marks the source's active call; other numbers are inactive results; u = inconclusive; x = not tested or not shown; + = active, no number.

SMILES	AHR act	HIF act	SR-BI uptake up	SR-BI HDL uptake	FXN GAA850 act	ABCB6 inh 2
CCC(=O)c1ccc(N2CCN(C(=O)c3ccc(Br)cc3)CC2)c(F)c1	2	86*	-13	13	0	89
N#Cc1c(NC(=O)c2cccnc2)sc2c1CCC2	44	-28	-15	15	-1	88
CC(=O)Nc1ccccc1OCC(=O)NC1CCCCC1C (centres undefined)	-1	x	14	-14	2	99
COc1cccc(-n2c(Cn3nc(C(F)F)cc3C(F)F)n[nH]c2=S)c1	4	0	22	-22	1	101
CCOC(CNC(=O)c1cc2c(=O)n(CC)c3ccccc3c2s1)OCC	-1	0	-82	82*	-1	91
Cc1cc2cc(CNC(=O)NC3CCCCC3)ccc2[nH]1	57*	0	25	-25	0	100
Cn1c(-c2ccsc2)c(-c2cccs2)c2cc(Br)ccc21	63*	x	-27	27	-1	95
C=CCn1c(O)c(N=Nc2ccccc2C)c2ccccc21	36	0	x	x	x	x
Cc1nnc(SCC(=O)N2CCC(C(=O)Nc3nccs3)CC2)n1Cc1ccccc1	x	0	-9	9	-2	96
C[C@@]12C(=O)N(c3cccc(F)c3)C(=O)N1[C@H](c1ccc(F)cc1)[C@@H]1C(=O)N(C3CCCCC3)C(=O)[C@@H]12	10	-6	25	-25	14*	91
O=[N+]([O-])c1ccc(NN=Cc2ccccc2O)nc1	x	x	-88	88*	-1	109
CC(C)Oc1ccc(C2CC(=O)N(c3ccc(N(C)C)cc3)C2=O)cc1 (centres undefined)	1	0	15	-15	2	102
Cc1ccc(S(=O)(=O)N2CCC(C(=O)NNC(=O)c3ccccc3O)CC2)cc1C	10	0	-72	72*	1	97
C/C(=N/NC(=O)c1ccc(Cl)s1)c1ccc(NC(=O)COc2ccc(Cl)cc2)cc1	55*	0	-1	1	0	53*
CCN1CCN(C(=O)c2sc3ncnc(N4CCc5ccccc5C4)c3c2C)CC1	49*	0	-39	39	3	119
O=C(N=C1c2ccccc2CN1c1ccccc1)c1cccc([N+](=O)[O-])c1	21	4	-14	14	2	98
CCOc1ccc(CCNC(=O)c2nnn(CC(=O)Nc3ccc(OC)c(OC)c3)c2N)cc1OCC	5	1	-72	72*	-3	96
O=C(NCCCN1CCN(c2ccccc2F)CC1)Nc1ccccc1[N+](=O)[O-]	5	252*	0	0	1	96
CN(C(=O)COC(=O)c1cc(S(=O)(=O)N2CCCCC2)ccc1N1CCOCC1)C1CCS(=O)(=O)C1 (centres undefined)	-1	0	-4	4	2	95
O=C(COC(=O)c1ccc(Cl)c([N+](=O)[O-])c1)Nc1ccccc1OC(F)F	55*	0	8	-8	-1	82
CCOc1ncccc1C(=O)Nc1cccc(-c2nnc3n2CCCCC3)c1	47*	0	1	-1	2	95
CC(=O)N(CCc1cccc(C)c1)Cc1cc2cc(C)ccc2[nH]c1=O	49*	0	12	-12	-1	98
CC(C)CN(C(=O)CCC(=O)OCc1ccc(Cl)cc1Cl)c1c(N)n(CC(C)C)c(=O)[nH]c1=O	0	1	24	-24	-2	96
COc1ccc(S(=O)(=O)Nc2cc(C)on2)cc1	-1	1	30	-30	0	100
CC(C)=CCOc1c2ccoc2cc2oc(=O)ccc12	51*	0	-31	31	-2	91
SMILES	AHR act	HIF act	SR-BI uptake up	SR-BI HDL uptake	FXN GAA850 act	ABCB6 inh 2
O=C1CC(c2ccccc2)=Nc2ccccc2N1	75*	1	2	-2	2	97
COc1ccccc1/C=N\Nc1ccccc1[N+](=O)[O-]	79*	4	-40	40	5	98
O=C(CCc1ccccc1)NCC(=O)N/N=C/c1ccc2c(c1)OCO2	5	0	5	-5	0	92
COc1cc(/C=C/C(=O)Nc2cccc(S(=O)(=O)N3CCOCC3)c2)ccc1OCC#N	-4	x	-78	78*	2	94
COc1ccc(C(=O)c2c3ccc(C(F)(F)F)cc3[n+]([O-])n2CCCN)cc1	65*	0	9	-9	3	101
CCc1nc2oc3ccccc3c(=O)c2c(=O)n1-c1ccc(C)cc1	64*	5	x	x	3	105
Cc1nn(-c2ccccc2)c(C)c1/C=N/NC(=O)c1cc(C(C)(C)C)[nH]n1	8	0	-67	67	1	106
Cc1[nH]c2ccccc2c1N=Nc1ccccc1C(=O)O	75*	0	6	-6	2	99
O=C(Cn1c(NCCO)nc2ccccc21)c1ccco1	-1	0	61*	-61	2	616
CCC(C)C(=O)Nc1ccc([N+](=O)[O-])cc1OC (centres undefined)	4	0	-2	2	-1	98
N=C(N)c1ccc(Cl)cc1	52*	0	7	-7	1	95
COc1ccc(C(=O)Nc2ccc(N3CCN(C(=O)c4cccs4)CC3)cc2)cc1Br	-2	0	-72	72*	1	103
O=C(/C=C/c1cn(CC(O)CN2CCCCC2)c2ccccc12)c1ccccc1 (centres undefined)	x	0	x	x	0	97
CCCn1c(SCC(=O)NCC2CCCO2)nc2c1c(=O)n(C)c(=O)n2C (centres undefined)	1	0	12	-12	-1	98
CN(C)CCNC(=O)c1coc(=O)c(Br)c1	-1	0	7	-7	3	104
Cc1cc(C)c(C#N)c(N2CCN(Cc3ccc4c(c3)OCO4)CC2)n1	-1	0	6	-6	-1	104
CN(C)c1ccc(NC(=S)c2ccc3ccccc3n2)cc1	48*	2	-17	17	1	108
CCOc1ccc(CNC(=O)CCCc2cn(C)c3ccccc23)cc1OC	3	0	-34	34	-1	93
Cc1cc(NC(=O)c2sccc2C)n(-c2nc3ccccc3[nH]2)n1	4	0	-78	78*	3	94
CCc1ccc(OCC(=O)O/N=C(\N)Cc2ccc([N+](=O)[O-])cc2)cc1	4	0	20	-20	-1	100
Cc1ccc(S(=O)(=O)N2[C@@H](c3ccc(Cl)cc3)C(C(=O)OC(C)(C)C)=CC[C@H]2c2ccc(Cl)c(Cl)c2)cc1	x	x	x	x	x	97
COc1ccc(CCNC(=O)COc2ncnc3cc([N+](=O)[O-])ccc23)cc1	1	0	2	-2	-2	102
O=C(CCC(=O)N(CC(=O)NC1CCCC1)C1CCCC1)Nc1ccccn1	5	0	-4	4	1	99
COc1ccc(C)cc1NC(=O)C(OC(=O)CNC(=O)c1cccc(F)c1)c1ccccc1 (centres undefined)	72*	0	-12	12	0	89
